According to ChEMBL document CHEMBL1157757, “Macrocyclic hexaoxazoles: Influence of aminoalkyl substituents on RNA and DNA G-quadruplex stabilization and cytotoxicity” (Bioorg Med Chem Lett, 2010):

How the values were obtained:
[1] = Cytotoxicity against human RPMI8402 cells after 4 days by MTT assay; format: functional, cell-based; conditions: RPMI 8402, 96 h
Summary of the method: (§1)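 Growth inhibition in RPMI 8402, KB3-1, MDR1-expressing KBV-1 and BCRP-expressing KBH5.0 cells; IC50 reported as mean of three experiments ± standard deviation.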

[2] = Cytotoxicity against wild type human KB3-1 cells after 4 days by MTT assay; format: functional, cell-based; conditions: KB 3-1, 96 h; summary of the method: as §1
[3] = Cytotoxicity against multidrug-resistant human KBV1 cells expressing MDR1 after 4 days by MTT assay; format: functional, cell-based; conditions: KB-V1, 96 h; summary of the method: as §1
[4] = Cytotoxicity against multidrug-resistant human KBH5.0 cells expressing BCRP after 4 days by MTT assay; format: functional, cell-based; conditions: KBH5.0 cell, 96 h; summary of the method: as §1
Nucleic Acid [5] = experiment: Binding affinity to human G-quadruplex d[T2G3(T2AG3)3A] DNA assessed as change in transition temperature at 20 uM in presence of 150 mM K+ ions; format: nucleic-acid assay
Summary of the method: (§2)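 Quadruplex UV melting of hTel DNA or AurA RNA at 5 µM in strand, ligand 20 µM, in 10 mM potassium phosphate pH 7.5 plus 132 mM KCl (150 mM total K+); Ttran from maxima or minima of first-derivative melting profiles; ΔTtran uncertainty 0.5 °C.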

Nucleic Acid [6] = experiment: Binding affinity to r[AG4CG2-CUG2UCG2AGUG2C] sequence of quadruplex RNA assessed as change in transition temperature at 20 uM in presence of 150 mM K+ ions; format: nucleic-acid assay; summary of the method: as §2
[7] = Cytotoxicity against human RPMI8402 cells; format: functional, cell-based; conditions: RPMI 8402; summary of the method: as §1

ΔTm (Nucleic Acid [5]) | ΔTm (Nucleic Acid [6]) | Compound | IC50 [1] | IC50 [2] | IC50 [3] | IC50 [4] | IC50 [7]
11.5 °C | 19.5 °C | CC(C)[C@@H]1NC(=O)c2coc(n2)-c2coc(n2)-c2coc(n2)[C@H](C(C)C)NC(=O)c2coc(n2)-c2coc(n2)-c2coc1n2 [HEXAOXAZOLE DIVALINE] | 540 nM | 350 nM | 7700 nM | 450 nM | 540 nM
 |  | NCCC[C@@H]1NC(=O)c2coc(n2)-c2coc(n2)-c2coc(n2)[C@H](CCCN)NC(=O)c2coc(n2)-c2coc(n2)-c2coc1n2 | > 10000 nM | 6300 nM | > 10000 nM | 3100 nM | 
 |  | CC(C)[C@@H]1NC(=O)c2coc(n2)-c2coc(n2)-c2coc(n2)[C@H](CCCCNC(=O)OC(C)(C)C)NC(=O)c2coc(n2)-c2coc(n2)-c2coc1n2 | 350 nM | 300 nM | > 10000 nM | 330 nM | 
 |  | CC(C)[C@@H]1NC(=O)c2coc(n2)-c2coc(n2)-c2coc(n2)[C@H](CCN)NC(=O)c2coc(n2)-c2coc(n2)-c2coc1n2 | 1200 nM | 2200 nM | > 10000 nM | 1200 nM | 
 |  | CC(=O)NCC[C@@H]1NC(=O)c2coc(n2)-c2coc(n2)-c2coc(n2)[C@H](C(C)C)NC(=O)c2coc(n2)-c2coc(n2)-c2coc1n2 | 950 nM | 450 nM | > 10000 nM | 900 nM | 
 |  | CC(C)[C@@H]1NC(=O)c2coc(n2)-c2coc(n2)-c2coc(n2)[C@H](CCCCN)NC(=O)c2coc(n2)-c2coc(n2)-c2coc1n2 | 4800 nM | 3400 nM | > 10000 nM | 3000 nM | 
 |  | CC(=O)NCC[C@@H]1NC(=O)c2coc(n2)-c2coc(n2)-c2coc(n2)[C@H](CCNC(C)=O)NC(=O)c2coc(n2)-c2coc(n2)-c2coc1n2 | > 10000 nM | > 10000 nM | > 10000 nM | > 10000 nM | 
 |  | CC(C)(C)OC(=O)NCCCC[C@@H]1NC(=O)c2coc(n2)-c2coc(n2)-c2coc(n2)[C@H](CCCCNC(=O)OC(C)(C)C)NC(=O)c2coc(n2)-c2coc(n2)-c2coc1n2 | 400 nM | 250 nM | > 10000 nM | 330 nM | 
 |  | CC(=O)NCCC[C@@H]1NC(=O)c2coc(n2)-c2coc(n2)-c2coc(n2)[C@H](C(C)C)NC(=O)c2coc(n2)-c2coc(n2)-c2coc1n2 | 2500 nM | 3400 nM | > 10000 nM | 3000 nM | 
 |  | NCC[C@@H]1NC(=O)c2coc(n2)-c2coc(n2)-c2coc(n2)[C@H](CCN)NC(=O)c2coc(n2)-c2coc(n2)-c2coc1n2 | > 10000 nM | > 10000 nM | > 10000 nM | > 10000 nM | 
 |  | CN(C)CC[C@@H]1NC(=O)c2coc(n2)-c2coc(n2)-c2coc(n2)[C@H](CCN(C)C)NC(=O)c2coc(n2)-c2coc(n2)-c2coc1n2 | 4300 nM | 2800 nM | > 10000 nM | 650 nM | 
 |  | CC(C)[C@@H]1NC(=O)c2coc(n2)-c2coc(n2)-c2coc(n2)[C@H](CCCN)NC(=O)c2coc(n2)-c2coc(n2)-c2coc1n2 | 2500 nM | 800 nM | > 10000 nM | 380 nM | 
 |  | CC(=O)NCCCC[C@@H]1NC(=O)c2coc(n2)-c2coc(n2)-c2coc(n2)[C@H](CCCCNC(C)=O)NC(=O)c2coc(n2)-c2coc(n2)-c2coc1n2 | 3300 nM | 4000 nM | > 10000 nM | 4500 nM | 
 |  | CC(C)[C@@H]1NC(=O)c2coc(n2)-c2coc(n2)-c2coc(n2)[C@H](CCCNC(=O)OC(C)(C)C)NC(=O)c2coc(n2)-c2coc(n2)-c2coc1n2 | 290 nM | 230 nM | > 10000 nM | 150 nM | 
 |  | CC(=O)NCCCC[C@@H]1NC(=O)c2coc(n2)-c2coc(n2)-c2coc(n2)[C@H](C(C)C)NC(=O)c2coc(n2)-c2coc(n2)-c2coc1n2 | 750 nM | 710 nM | > 10000 nM | 1900 nM | 
 |  | CN(C)CCC[C@@H]1NC(=O)c2coc(n2)-c2coc(n2)-c2coc(n2)[C@H](CCCN(C)C)NC(=O)c2coc(n2)-c2coc(n2)-c2coc1n2 | > 10000 nM | 4200 nM | > 10000 nM | 3000 nM | 
 |  | CC(C)(C)OC(=O)NCC[C@@H]1NC(=O)c2coc(n2)-c2coc(n2)-c2coc(n2)[C@H](CCNC(=O)OC(C)(C)C)NC(=O)c2coc(n2)-c2coc(n2)-c2coc1n2 | 350 nM | 250 nM | > 10000 nM | 250 nM | 
 |  | CC(=O)NCCC[C@@H]1NC(=O)c2coc(n2)-c2coc(n2)-c2coc(n2)[C@H](CCCNC(C)=O)NC(=O)c2coc(n2)-c2coc(n2)-c2coc1n2 | > 10000 nM | > 10000 nM | > 10000 nM | > 10000 nM | 
 |  | CC(C)[C@@H]1NC(=O)c2coc(n2)-c2coc(n2)-c2coc(n2)[C@H](CCNC(=O)OC(C)(C)C)NC(=O)c2coc(n2)-c2coc(n2)-c2coc1n2 | 310 nM | 290 nM | > 10000 nM | 250 nM | 
 |  | CC(C)[C@@H]1NC(=O)c2coc(n2)-c2coc(n2)-c2coc(n2)C/C=C/c2coc(n2)-c2coc(n2)-c2coc1n2 | 30 nM | 40 nM | 3500 nM | 40 nM | 
 |  | NCCCC[C@@H]1NC(=O)c2coc(n2)-c2coc(n2)-c2coc(n2)[C@H](CCCCN)NC(=O)c2coc(n2)-c2coc(n2)-c2coc1n2 |  | > 10000 nM | > 10000 nM | > 10000 nM | 
 |  | CN(C)CCCC[C@@H]1NC(=O)c2coc(n2)-c2coc(n2)-c2coc(n2)[C@H](CCCCN(C)C)NC(=O)c2coc(n2)-c2coc(n2)-c2coc1n2 | > 10000 nM | 4000 nM | > 10000 nM | 3600 nM | 
24 °C |  | CC(C)[C@@H]1NC(=O)c2coc(n2)-c2coc(n2)-c2coc(n2)[C@H](CCCN(C)C)NC(=O)c2coc(n2)-c2coc(n2)-c2coc1n2 | 230 nM | 300 nM | > 10000 nM | 70 nM | 
 |  | CC(C)(C)OC(=O)NCCC[C@@H]1NC(=O)c2coc(n2)-c2coc(n2)-c2coc(n2)[C@H](CCCNC(=O)OC(C)(C)C)NC(=O)c2coc(n2)-c2coc(n2)-c2coc1n2 | 1400 nM | 450 nM | > 10000 nM | 380 nM | 
